# Measurements reported in ChEMBL document CHEMBL5058577, “EUbOPEN Chemogenomics Library 2 (Multiplex)” (2022).
# Several values for one entry are separate records, joined by “and”; a condition that tells them apart may be missing. Identical values can stand only once.
# Test system: U2OS
# Assay: Multiplex assay against U2OS
# Type: toxicity, cell-based
# Settings: human, 10 µM, compound concentration 10 uM
# In short: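 Phenotypes for tubulin, mitochondrial mass and membrane permeability are expressed as per cents of healthy-nucleus cells. Cells were stained live at seeding with Hoechst33342, BioTracker Green Microtubule Cytoskeleton Dye, MitoTracker Red and Annexin V Alexa Fluor 680, then imaged after compound addition on a CQ1 microscope at 37°C and 5% CO2. Machine-learning gating in CellPathfinder separated Hoechst high-intensity objects from normal cells, divided normal cells by nuclear state (healthy, pyknosed, fragmented) and divided pyknosed cells into mitotic or apoptotic.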
smiles,measurement,setting,value
CC(=O)O[C@H]1C(=O)[C@@]2(C)[C@H]([C@H](OC(=O)c3ccccc3)[C@]3(O)C[C@H](OC(=O)[C@H](O)[C@@H](NC(=O)c4ccccc4)c4ccccc4)C(C)=C1C3(C)C)[C@]1(OC(C)=O)CO[C@@H]1C[C@@H]2O [PACLITAXEL],Population Apoptotic (%),"12 h, replicate 1",64% and 59%
same,Population Fragmented Nuclei (%),"12 h, replicate 1",28% and 29%
same,Population Healthy Nuclei (%),"12 h, replicate 1",46% and 43%
same,Population Hoechst High Intensity Objects (%),"12 h, replicate 1",8% and 3%
same,Population Membrane Permeable-Phenotype (%),"12 h, replicate 1",23% and 12%
same,Population Mitochondria Different-Phenotype (%),"12 h, replicate 1",25% and 38%
same,Population Mitotic Cells (%),"12 h, replicate 1",35% and 40%
same,Population Normal (%),"12 h, replicate 1",91% and 96%
same,Population Pyknosed Nuclei (%),"12 h, replicate 1",24% and 26%
same,Population Tubulin-Different-Phenotype (%),"12 h, replicate 1",16% and 7%
same,Total Cell Count,"12 h, replicate 1",200 and 236
same,Population Apoptotic (%),"12 h, replicate 2",71% and 72%
same,Population Fragmented Nuclei (%),"12 h, replicate 2",16% and 22%
same,Population Healthy Nuclei (%),"12 h, replicate 2",60% and 63%
same,Population Hoechst High Intensity Objects (%),"12 h, replicate 2",2%
same,Population Membrane Permeable-Phenotype (%),"12 h, replicate 2",10% and 4%
same,Population Mitochondria Different-Phenotype (%),"12 h, replicate 2",30% and 46%
same,Population Mitotic Cells (%),"12 h, replicate 2",28% and 27%
same,Population Normal (%),"12 h, replicate 2",97%
same,Population Pyknosed Nuclei (%),"12 h, replicate 2",23% and 14%
same,Population Tubulin-Different-Phenotype (%),"12 h, replicate 2",14% and 8%
same,Total Cell Count,"12 h, replicate 2",94 and 79
same,Population Apoptotic (%),"24 h, replicate 1",69% and 64%
same,Population Fragmented Nuclei (%),"24 h, replicate 1",33% and 27%
same,Population Healthy Nuclei (%),"24 h, replicate 1",36% and 49%
same,Population Hoechst High Intensity Objects (%),"24 h, replicate 1",4% and 5%
same,Population Membrane Permeable-Phenotype (%),"24 h, replicate 1",21% and 13%
same,Population Mitochondria Different-Phenotype (%),"24 h, replicate 1",44% and 34%
same,Population Mitotic Cells (%),"24 h, replicate 1",30% and 35%
same,Population Normal (%),"24 h, replicate 1",95% and 94%
same,Population Pyknosed Nuclei (%),"24 h, replicate 1",29% and 23%
same,Population Tubulin-Different-Phenotype (%),"24 h, replicate 1",13% and 12%
same,Total Cell Count,"24 h, replicate 1",198 and 233
same,Population Apoptotic (%),"24 h, replicate 2",58% and 85%
same,Population Fragmented Nuclei (%),"24 h, replicate 2",25%
same,Population Healthy Nuclei (%),"24 h, replicate 2",48% and 50%
same,Population Hoechst High Intensity Objects (%),"24 h, replicate 2",7%
same,Population Membrane Permeable-Phenotype (%),"24 h, replicate 2",15% and 9%
same,Population Mitochondria Different-Phenotype (%),"24 h, replicate 2",52%
same,Population Mitotic Cells (%),"24 h, replicate 2",41% and 15%
same,Population Normal (%),"24 h, replicate 2",92%
same,Population Pyknosed Nuclei (%),"24 h, replicate 2",26% and 24%
same,Population Tubulin-Different-Phenotype (%),"24 h, replicate 2",18% and 9%
same,Total Cell Count,"24 h, replicate 2",95 and 90
same,Population Apoptotic (%),"48 h, replicate 1",76% and 82%
same,Population Fragmented Nuclei (%),"48 h, replicate 1",35% and 39%
same,Population Healthy Nuclei (%),"48 h, replicate 1",30% and 25%
same,Population Hoechst High Intensity Objects (%),"48 h, replicate 1",12% and 13%
same,Population Membrane Permeable-Phenotype (%),"48 h, replicate 1",27% and 25%
same,Population Mitochondria Different-Phenotype (%),"48 h, replicate 1",29% and 25%
same,Population Mitotic Cells (%),"48 h, replicate 1",23% and 17%
same,Population Normal (%),"48 h, replicate 1",87% and 86%
same,Population Pyknosed Nuclei (%),"48 h, replicate 1",33% and 34%
same,Population Tubulin-Different-Phenotype (%),"48 h, replicate 1",16% and 14%
same,Total Cell Count,"48 h, replicate 1",203 and 246
same,Population Apoptotic (%),"48 h, replicate 2",70% and 91%
same,Population Fragmented Nuclei (%),"48 h, replicate 2",27% and 37%
same,Population Healthy Nuclei (%),"48 h, replicate 2",31% and 34%
same,Population Hoechst High Intensity Objects (%),"48 h, replicate 2",8% and 15%
same,Population Membrane Permeable-Phenotype (%),"48 h, replicate 2",14% and 6%
same,Population Mitochondria Different-Phenotype (%),"48 h, replicate 2",50% and 44%
same,Population Normal (%),"48 h, replicate 2",91% and 84%
same,Population Pyknosed Nuclei (%),"48 h, replicate 2",41% and 27%
same,Population Tubulin-Different-Phenotype (%),"48 h, replicate 2",25% and 13%
same,Total Cell Count,"48 h, replicate 2",98
